Screens: PubChem, several laboratories
Beta cell apopt = blocks beta cell apoptosis | protection from apoptosis, % (concentration not given with the values) | AID 435005 | 0.8% of 300,000 active | INS-1E cytokine-induced death, ATP luminescence, 48 h; percent of positive-control rescue, neutral wells zero;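 active = Every replicate reaches about 75%, or at least half do and their mean reaches it too, limit read from the data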;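 note: 0% = cytokine-treated negative control wells and 100% = positive control rescue; higher means more ATP so stronger rescue from cytokine killing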
CSC inhib = blocks cancer stem cells; cancer stem cell-like cells viability, luminescence; inhibition, % at 7.5 µM; 1.1% of 300,000 active; AID 2717; in the data active = inhibition above about 75%; tested in HMLE shEcad cells
L major viab = reduces viability of Leishmania major promastigotes | inhibition, % at 10 µM | resazurin fluorescence viability | 9% of 200,000 active; in the data active = inhibition above about 50%;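 note: promastigotes grown with compound for 44 hours at 28 °C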
T cruzi inh = blocks replication of Trypanosoma cruzi; T. cruzi beta-gal in NIH3T3, luminescence, 90 h; inhibition, % (no concentration beside the values); 1.4% of 300,000 active;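 active = mean inhibition across valid replicates above about 55%, limit read from the data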;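 note: signal also drops with host cell toxicity which is not excluded here; 0% = plate median of DMSO wells and 100% = zero luminescence signal; higher percent means less beta-gal luminescence so fewer parasites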
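Read-out: Parasite load inhibition, % | Test system: Mouse NIH/3T3 fibroblasts infected with β-gal-expressing T. cruzi Tulahuen C4 | Amount: 5,000 cells/well | Medium: DMEM, 2% fetal bovine serum | Signal: GalScreen β-gal luminescence, detergent lysis, 60 min | Timing: 3 h attach, ≥90 h co-culture | Also added: Tulahuen C4 trypomastigotes, 5000/well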
SKKanGAS inh = blocks kanamycin growth of S. pyogenes SKKanGAS strain | BacTiter-Glo, 6 h | inhibition, % at 7.5 µM | 1.3% of 300,000 active | AID 1662;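 active = mean replicate score, as percent of positive control median, at least 50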;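 note: strain carries kanamycin resistance gene driven by streptokinase promoter and grows in 40 µg/ml kanamycin; loss of luminescence reflects streptokinase promoter inhibition or plain growth inhibition; 0% = median of DMSO wells and 100% = positive control at its reference dose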
Mdm2-MdmX inh = inhibitors of human Mdm2/MdmX interaction; 3% of 330,000 active; SaOS-2 split-luciferase Mdm2/MdmX complementation, luminescence; AID 485346; inhibition, % at 8 µM; O15151+Q00987;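 active = inhibition of at least 50% at 8 µM in the primary screen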
Target sequence (O15151 whole entry, looked up): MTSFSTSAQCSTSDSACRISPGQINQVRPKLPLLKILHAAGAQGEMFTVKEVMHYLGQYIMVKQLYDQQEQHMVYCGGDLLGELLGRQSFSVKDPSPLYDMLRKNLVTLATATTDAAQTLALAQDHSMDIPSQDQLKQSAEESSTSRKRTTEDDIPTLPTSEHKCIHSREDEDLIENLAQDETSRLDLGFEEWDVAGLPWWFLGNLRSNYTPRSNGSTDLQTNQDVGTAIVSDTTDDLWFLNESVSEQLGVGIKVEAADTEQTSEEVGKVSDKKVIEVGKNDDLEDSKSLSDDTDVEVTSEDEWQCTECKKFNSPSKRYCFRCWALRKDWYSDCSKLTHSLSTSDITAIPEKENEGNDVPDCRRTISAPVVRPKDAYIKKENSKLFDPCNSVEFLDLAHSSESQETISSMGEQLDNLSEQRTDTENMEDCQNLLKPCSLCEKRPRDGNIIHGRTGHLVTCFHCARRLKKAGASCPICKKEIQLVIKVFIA
Target sequence (Q00987 whole entry, looked up): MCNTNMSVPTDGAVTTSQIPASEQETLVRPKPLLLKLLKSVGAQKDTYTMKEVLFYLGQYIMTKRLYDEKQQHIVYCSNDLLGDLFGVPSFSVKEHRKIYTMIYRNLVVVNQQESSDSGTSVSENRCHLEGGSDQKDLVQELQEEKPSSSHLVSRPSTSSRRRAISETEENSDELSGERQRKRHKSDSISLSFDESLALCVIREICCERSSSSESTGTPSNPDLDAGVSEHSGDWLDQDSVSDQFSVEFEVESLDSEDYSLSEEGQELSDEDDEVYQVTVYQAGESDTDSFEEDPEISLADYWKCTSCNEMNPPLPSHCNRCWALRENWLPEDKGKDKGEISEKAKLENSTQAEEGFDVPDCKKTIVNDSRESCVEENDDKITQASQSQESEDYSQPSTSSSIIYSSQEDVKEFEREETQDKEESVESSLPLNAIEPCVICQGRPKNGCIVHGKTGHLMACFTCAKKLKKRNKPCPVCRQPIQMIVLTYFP
Numbers without * were called inactive. Most compounds without a hit are left out; they make up all but 9.4% or so of the library.

For CCOC(=O)Cc1csc(NC(=O)CCCC(=O)O)n1 the results were Beta cell apopt -12, CSC inhib -3, T cruzi inh -15, SKKanGAS inh -4 and Mdm2-MdmX inh 0.
Screening COc1ccc(S(=O)(=O)N(CCc2ccccc2)CC(=O)O)cc1C returned Beta cell apopt -4, CSC inhib 5, L major viab -8, T cruzi inh -19, SKKanGAS inh 1 and Mdm2-MdmX inh 4.
Screening CCNS(=O)(=O)c1ccc(CCC(=O)N2CCC(C)CC2)cc1 returned T cruzi inh 5, SKKanGAS inh 1 and Mdm2-MdmX inh 3.
Screening Oc1cccc(Nc2nc(O)c(/C=C3\C=Nc4ccccc43)s2)c1 returned Beta cell apopt 9, CSC inhib 54 and Mdm2-MdmX inh -35.
For COc1cc(OC)cc(C(=O)N[C@H](C(=O)NCc2ccccc2)C(C)C)c1 the results were Beta cell apopt -3, CSC inhib 8, T cruzi inh -8, SKKanGAS inh -1 and Mdm2-MdmX inh -3.
For Cc1cc(C)nc(Sc2ncnc(N)c2[N+](=O)[O-])n1 the results were Beta cell apopt -32, CSC inhib 2, L major viab 58*, T cruzi inh 21, SKKanGAS inh 2 and Mdm2-MdmX inh -3.
`Cc1cc(N/N=C\c2ccccc2)nc(-c2ccccc2O)n1` gave Beta cell apopt 19, CSC inhib 53, L major viab 74*, T cruzi inh 52, SKKanGAS inh 25 and Mdm2-MdmX inh 1.
Cc1c(O)ccc2c(CN3CCN(C/C=C/c4ccccc4)CC3)cc(=O)oc12 was read as Beta cell apopt -16, CSC inhib 47, T cruzi inh 50, SKKanGAS inh 3 and Mdm2-MdmX inh 27.
`O=C(NCC1CCCO1)c1ccc([N+](=O)[O-])s1` (stereo not given) gave Beta cell apopt 2, CSC inhib -6, T cruzi inh 67*, SKKanGAS inh 4 and Mdm2-MdmX inh -19.
`CCOc1cc(NC(=O)Nc2ccc(F)cc2)c(OCC)cc1NC(=O)CC` gave Beta cell apopt -4, CSC inhib -9, T cruzi inh 1, SKKanGAS inh -7 and Mdm2-MdmX inh 18.
Screening CCn1c(N2CCN(S(=O)(=O)CC)CC2)nc2ccccc21 returned Beta cell apopt 4, CSC inhib -9, L major viab -10, T cruzi inh -9, SKKanGAS inh -3 and Mdm2-MdmX inh 24.
`Cc1c(C(=O)N2CCCCCC2)c(S(=O)(=O)Nc2ccc(F)cc2)c(C)n1C` gave Beta cell apopt -3, CSC inhib -12, T cruzi inh 17, SKKanGAS inh 12 and Mdm2-MdmX inh -13.
Screening O=C(O)c1cc([N+](=O)[O-])ccc1NCCO returned Beta cell apopt -1, L major viab 56*, T cruzi inh 4, SKKanGAS inh 4 and Mdm2-MdmX inh 14.
Screening COc1ccc(C(O)c2coc3ccc(O)c(CN(C)C)c23)cc1 (stereo not given) returned Beta cell apopt 2, CSC inhib -3, L major viab 100*, T cruzi inh -21, SKKanGAS inh 0 and Mdm2-MdmX inh 21.
CC(N=C1NS(=O)(=O)c2ccccc21)C(=O)NCc1ccc(F)cc1 (stereo not given) was read as Beta cell apopt 2, CSC inhib -13 and Mdm2-MdmX inh 8.
CC(C)(C)NC(=S)NCc1ccc2c(c1)OCO2 was read as Beta cell apopt 3, CSC inhib -9, L major viab 56*, T cruzi inh -3, SKKanGAS inh -8 and Mdm2-MdmX inh 12.
`COCCn1c(=NC(=O)c2cc(-c3cccs3)nc3ccccc23)sc2cc(S(N)(=O)=O)ccc21` gave Beta cell apopt 12, CSC inhib 71, L major viab 41, T cruzi inh 67*, SKKanGAS inh 37 and Mdm2-MdmX inh 41.
